# Source: ChEMBL document CHEMBL5352501, “Catalytic Degraders Effectively Address Kinase Site Mutations in EML4-ALK Oncogenic Fusions” (J Med Chem, 2023)
# Calls of active or inactive are those of the source. The rule behind the calls is not given here.
# Key:
# [1] = Microsomal stability in human liver microsomes at 1 uM measured upto 60 mins in presence of NADPH by LC-MS/MSC analysis; assay type: ADME, Microsome; conditions: 1 h
# [2] = Oral bioavailability in C57BL/J6 mouse at 10 mg/kg and measured upto 24 hrs by LC-MS/MS analysis; assay type: ADME, organism-based; conditions: in vivo
# Method in brief: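 Mouse PK was run with both oral and intravenous dosing, with 10 mg/kg as the study dose. Oral bioavailability was derived from comparing the two routes.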
# BaF3 [3] = assay: Antiproliferative activity against mouse Ba/F3 cells stably expressing HiBiT-tagged wild type EML4-ALK variant 3 assessed as cell growth inhibition incubated for 72 hrs by CellTiter-Glo assay; assay type: functional
# Method in brief: (§1)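 Ba/F3 cells stably expressing HiBiT-tagged EML4-ALK v3 (wild type or the named kinase-site mutant) were treated with compound for 72 h. Growth inhibition was reported as log GI50.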
# BaF3 [4] = assay: Antiproliferative activity against mouse Ba/F3 cells stably expressing HiBiT-tagged EML4-ALK variant 3 G1202R mutant assessed as cell growth inhibition incubated for 72 hrs by CellTiter-Glo assay; assay type: functional; method in brief: as §1
# BaF3 [5] = assay type: functional; conditions: Mus musculus, time 72 hrs, read-out: pGI50 (converted)
# BaF3 [6] = assay: Antiproliferative activity against mouse Ba/F3 cells stably expressing HiBiT-tagged EML4-ALK variant 3 C1156Y mutant assessed as cell growth inhibition incubated for 72 hrs by CellTiter-Glo assay; assay type: functional; method in brief: as §1
# BaF3 [7] = assay type: functional; conditions: Mus musculus, time 72 hrs
# [8] = Microsomal stability in human liver microsomes assessed as intrinsic clearance at 1 uM and measured upto 60 mins in presence of NADPH by LC-MS/MSC analysis; assay type: ADME, Microsome; conditions: read-out: CLH
# [9] = target: Protein cereblon/ALK tyrosine kinase receptor/Echinoderm microtubule-associated protein-like 4 (Homo sapiens, UniProt Q9UM73+Q9HC35+Q96SW2); assay: PROTAC activity at human CRBN/HiBit-tagged wild type human EML4-ALK variant 3b expressed in mouse BaF3 cells assessed as induction of EML4-ALK variant 3b fusion protein degradation incubated for 4 hrs by Nano-Glo HiBiT assay; assay type: cell-based
# Protein cereblon/ALK tyrosine kinase receptor/Echinoderm microtubule-associated protein-like 4 (Homo sapiens, UniProt Q9UM73+Q9HC35+Q96SW2), sequence (Q96SW2 whole entry, change not shown, the tested form may be a part): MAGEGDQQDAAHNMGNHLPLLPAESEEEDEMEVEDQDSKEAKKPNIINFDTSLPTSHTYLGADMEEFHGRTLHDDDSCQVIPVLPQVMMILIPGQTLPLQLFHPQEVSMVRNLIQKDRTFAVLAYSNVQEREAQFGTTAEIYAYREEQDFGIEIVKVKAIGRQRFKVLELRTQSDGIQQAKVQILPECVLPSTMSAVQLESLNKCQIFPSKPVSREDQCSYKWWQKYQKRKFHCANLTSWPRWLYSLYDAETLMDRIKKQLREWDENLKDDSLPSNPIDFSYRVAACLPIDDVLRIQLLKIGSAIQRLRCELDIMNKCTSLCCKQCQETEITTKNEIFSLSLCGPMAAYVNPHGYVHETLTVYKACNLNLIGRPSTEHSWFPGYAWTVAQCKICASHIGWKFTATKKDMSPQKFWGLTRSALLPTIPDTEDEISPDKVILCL
# Protein cereblon/ALK tyrosine kinase receptor/Echinoderm microtubule-associated protein-like 4 (Homo sapiens, UniProt Q9UM73+Q9HC35+Q96SW2), sequence (Q9HC35 whole entry, change not shown, the tested form may be a part): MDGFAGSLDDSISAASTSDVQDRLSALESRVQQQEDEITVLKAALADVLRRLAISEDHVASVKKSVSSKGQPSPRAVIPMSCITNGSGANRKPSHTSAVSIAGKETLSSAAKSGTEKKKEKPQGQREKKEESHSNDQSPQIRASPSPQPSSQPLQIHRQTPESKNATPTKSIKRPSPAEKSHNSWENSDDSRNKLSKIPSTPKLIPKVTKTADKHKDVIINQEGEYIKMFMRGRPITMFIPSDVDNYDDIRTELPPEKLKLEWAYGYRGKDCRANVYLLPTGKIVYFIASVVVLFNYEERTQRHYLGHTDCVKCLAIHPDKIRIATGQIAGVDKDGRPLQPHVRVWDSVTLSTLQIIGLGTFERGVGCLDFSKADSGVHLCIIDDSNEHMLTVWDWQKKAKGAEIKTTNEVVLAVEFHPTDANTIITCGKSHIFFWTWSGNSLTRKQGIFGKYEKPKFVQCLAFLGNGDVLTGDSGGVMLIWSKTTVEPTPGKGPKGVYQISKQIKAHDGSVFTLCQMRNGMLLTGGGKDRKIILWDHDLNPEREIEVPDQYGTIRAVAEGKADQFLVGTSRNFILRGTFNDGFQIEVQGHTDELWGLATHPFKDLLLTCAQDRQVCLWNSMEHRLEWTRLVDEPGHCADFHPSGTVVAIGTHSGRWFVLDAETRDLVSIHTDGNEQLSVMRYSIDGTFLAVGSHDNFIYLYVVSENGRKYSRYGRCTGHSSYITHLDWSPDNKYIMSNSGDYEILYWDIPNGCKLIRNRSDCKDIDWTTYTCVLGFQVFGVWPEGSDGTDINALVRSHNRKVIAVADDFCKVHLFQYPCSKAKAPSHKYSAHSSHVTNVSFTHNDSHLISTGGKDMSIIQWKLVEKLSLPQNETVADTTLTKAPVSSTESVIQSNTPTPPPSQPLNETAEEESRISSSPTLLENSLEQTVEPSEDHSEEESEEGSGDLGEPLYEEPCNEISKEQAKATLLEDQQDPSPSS
# Protein cereblon/ALK tyrosine kinase receptor/Echinoderm microtubule-associated protein-like 4 (Homo sapiens, UniProt Q9UM73+Q9HC35+Q96SW2), sequence (Q9UM73 19-1620 limits assumed, change not shown): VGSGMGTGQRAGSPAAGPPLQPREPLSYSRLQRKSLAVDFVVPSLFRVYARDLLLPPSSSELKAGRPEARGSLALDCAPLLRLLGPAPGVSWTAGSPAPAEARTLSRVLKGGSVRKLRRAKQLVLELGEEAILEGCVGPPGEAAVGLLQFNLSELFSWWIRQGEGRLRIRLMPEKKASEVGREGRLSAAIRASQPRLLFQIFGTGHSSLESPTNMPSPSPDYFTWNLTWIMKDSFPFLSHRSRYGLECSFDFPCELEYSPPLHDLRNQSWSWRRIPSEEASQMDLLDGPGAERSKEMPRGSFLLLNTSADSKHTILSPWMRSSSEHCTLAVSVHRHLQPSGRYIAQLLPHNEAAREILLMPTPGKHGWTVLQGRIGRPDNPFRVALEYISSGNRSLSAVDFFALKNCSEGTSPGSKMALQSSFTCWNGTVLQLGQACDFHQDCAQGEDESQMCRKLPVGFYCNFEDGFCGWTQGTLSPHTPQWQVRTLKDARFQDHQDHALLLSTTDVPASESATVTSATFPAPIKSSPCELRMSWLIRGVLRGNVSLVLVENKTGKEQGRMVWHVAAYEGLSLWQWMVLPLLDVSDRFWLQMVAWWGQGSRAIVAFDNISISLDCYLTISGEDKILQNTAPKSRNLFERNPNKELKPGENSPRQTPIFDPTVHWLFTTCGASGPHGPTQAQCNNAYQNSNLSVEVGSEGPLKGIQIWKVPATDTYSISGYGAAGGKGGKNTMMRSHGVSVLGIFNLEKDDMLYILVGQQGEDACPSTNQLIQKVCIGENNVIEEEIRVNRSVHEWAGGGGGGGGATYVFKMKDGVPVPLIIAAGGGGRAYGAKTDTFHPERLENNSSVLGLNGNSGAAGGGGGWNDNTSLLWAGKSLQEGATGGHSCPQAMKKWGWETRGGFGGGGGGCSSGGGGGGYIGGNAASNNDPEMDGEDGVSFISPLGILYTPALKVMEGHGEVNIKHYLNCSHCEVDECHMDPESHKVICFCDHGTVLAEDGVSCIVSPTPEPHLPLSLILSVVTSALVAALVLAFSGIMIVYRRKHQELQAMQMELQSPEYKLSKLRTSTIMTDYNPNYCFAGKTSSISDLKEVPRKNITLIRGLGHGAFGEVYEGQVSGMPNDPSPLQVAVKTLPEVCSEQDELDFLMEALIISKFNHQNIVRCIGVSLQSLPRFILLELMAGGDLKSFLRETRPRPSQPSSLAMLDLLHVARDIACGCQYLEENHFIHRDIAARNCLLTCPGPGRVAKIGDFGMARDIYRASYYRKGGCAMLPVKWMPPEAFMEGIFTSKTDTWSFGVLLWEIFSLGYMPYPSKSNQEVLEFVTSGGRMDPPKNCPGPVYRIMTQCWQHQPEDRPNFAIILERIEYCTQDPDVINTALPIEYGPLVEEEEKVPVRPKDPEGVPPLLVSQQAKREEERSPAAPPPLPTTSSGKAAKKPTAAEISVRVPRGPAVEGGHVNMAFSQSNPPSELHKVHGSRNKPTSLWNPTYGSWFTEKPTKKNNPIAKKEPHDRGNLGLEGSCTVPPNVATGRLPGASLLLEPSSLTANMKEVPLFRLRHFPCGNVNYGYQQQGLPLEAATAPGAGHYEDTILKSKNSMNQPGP
# [10] = target: ALK tyrosine kinase receptor (Homo sapiens, UniProt Q9UM73); assay: Inhibition of N-terminal flag-tagged NanoLuc fused ALK kinase domain (1072 to 1410 residues) (unknown origin) expressed in mouse BaF3 cells assessed as reduction in BRET signal incubated for 2 hrs in presence of CPD-1571 tracer by NanoBRET assay; assay type: cell-based
# ALK tyrosine kinase receptor, sequence (Q9UM73 whole entry, the tested form may be a part): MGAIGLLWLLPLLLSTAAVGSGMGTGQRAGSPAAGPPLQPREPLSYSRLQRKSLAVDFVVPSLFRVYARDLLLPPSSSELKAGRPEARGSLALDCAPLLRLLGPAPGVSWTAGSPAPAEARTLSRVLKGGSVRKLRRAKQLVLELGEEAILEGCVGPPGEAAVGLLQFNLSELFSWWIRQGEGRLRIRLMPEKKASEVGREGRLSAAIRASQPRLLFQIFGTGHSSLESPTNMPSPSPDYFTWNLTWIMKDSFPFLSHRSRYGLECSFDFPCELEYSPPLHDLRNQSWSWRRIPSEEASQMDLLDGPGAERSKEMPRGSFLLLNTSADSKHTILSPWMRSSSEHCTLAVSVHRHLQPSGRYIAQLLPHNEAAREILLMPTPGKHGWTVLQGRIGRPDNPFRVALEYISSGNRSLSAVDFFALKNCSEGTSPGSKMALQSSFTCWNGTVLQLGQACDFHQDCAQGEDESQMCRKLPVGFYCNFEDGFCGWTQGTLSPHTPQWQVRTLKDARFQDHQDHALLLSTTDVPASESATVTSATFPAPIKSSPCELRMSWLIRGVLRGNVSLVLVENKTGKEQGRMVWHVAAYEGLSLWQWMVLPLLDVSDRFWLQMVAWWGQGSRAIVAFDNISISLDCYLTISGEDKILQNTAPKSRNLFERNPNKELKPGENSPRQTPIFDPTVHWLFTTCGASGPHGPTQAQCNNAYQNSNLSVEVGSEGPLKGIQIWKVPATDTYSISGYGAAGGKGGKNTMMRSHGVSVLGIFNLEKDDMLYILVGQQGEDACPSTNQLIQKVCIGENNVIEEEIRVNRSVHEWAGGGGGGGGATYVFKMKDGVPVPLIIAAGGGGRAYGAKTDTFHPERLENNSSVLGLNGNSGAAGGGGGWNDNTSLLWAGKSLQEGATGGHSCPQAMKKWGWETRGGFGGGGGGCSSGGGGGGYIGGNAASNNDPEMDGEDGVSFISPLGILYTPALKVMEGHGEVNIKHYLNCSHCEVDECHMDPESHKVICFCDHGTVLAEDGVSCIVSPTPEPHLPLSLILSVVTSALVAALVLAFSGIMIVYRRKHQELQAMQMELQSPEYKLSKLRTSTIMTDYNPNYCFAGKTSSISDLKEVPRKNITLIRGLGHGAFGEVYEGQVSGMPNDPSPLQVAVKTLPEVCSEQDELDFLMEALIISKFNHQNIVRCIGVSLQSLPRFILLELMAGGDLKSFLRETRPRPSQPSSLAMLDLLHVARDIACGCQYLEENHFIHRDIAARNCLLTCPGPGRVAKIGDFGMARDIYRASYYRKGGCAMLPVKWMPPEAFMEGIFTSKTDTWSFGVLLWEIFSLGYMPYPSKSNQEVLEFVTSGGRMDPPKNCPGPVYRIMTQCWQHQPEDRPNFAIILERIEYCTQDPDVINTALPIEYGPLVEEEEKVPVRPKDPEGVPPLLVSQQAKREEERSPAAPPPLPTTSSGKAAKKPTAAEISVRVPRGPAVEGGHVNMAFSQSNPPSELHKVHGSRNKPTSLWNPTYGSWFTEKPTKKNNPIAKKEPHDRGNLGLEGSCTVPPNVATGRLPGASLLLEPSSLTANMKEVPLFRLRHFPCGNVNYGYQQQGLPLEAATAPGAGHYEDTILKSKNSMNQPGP
# [11] = system: Protein cereblon/ALK tyrosine kinase receptor/Echinoderm microtubule-associated protein-like 4 (Homo sapiens), Q9UM73+Q9HC35+Q96SW2 [UNDEFINED MUTATION]; assay: PROTAC activity at human CRBN/HiBit-tagged EML4-ALK variant 3b G1202R mutant expressed in mouse BaF3 cells assessed as induction of EML4-ALK variant 3b fusion protein degradation at 2 uM incubated for 4 hrs by Nano-Glo HiBiT assay relative to control; assay type: cell-based
# Method in brief: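 Ba/F3 cells stably expressing humanized CRBN and HiBiT-tagged EML4-ALK v3 (WT or mutant) were treated for 4 h. Remaining fusion protein was quantified by HiBiT bioluminescence relative to control.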
# Mus musculus [12] = assay type: functional, organism-based; conditions: BALB/c, BaF3, dose 10.0 mg/kg, route po, time 14.0 day
# BaF3 [13] = assay type: functional; conditions: Mus musculus, dose 10.0 mg/kg, route po, time 14.0 day
# Mus musculus [14] = assay type: functional, organism-based; conditions: BALB/c, BaF3, dose 10.0 mg/kg, route po, time 14.0 day; remark: listed apart in the source
# [15] = target: Protein cereblon/ALK tyrosine kinase receptor/Echinoderm microtubule-associated protein-like 4 (Homo sapiens, UniProt Q9UM73+Q9HC35+Q96SW2, G1202R); assay: PROTAC activity at human CRBN/EML4-ALK variant 3b G1202R mutant expressed in mouse BaF3 cells assessed as induction of EML4-ALK fusion protein degradation incubated for 4 hrs by Nano-Glo HiBiT assay; assay type: cell-based
# [16] = target: Protein-tyrosine kinase 2-beta (Homo sapiens) (UniProt Q14289); assay: Induction of PTK2B degradation in human MOLT-4 cells incubated for 6 hrs by MS based proteomics analysis; assay type: cell-based
# Erythrocyte [17] = assay: Hemolytic activity in human RBC assessed as hemolysis incubated for 45 mins by absorbance based microplate reader analysis; assay type: toxicity, cell-based; conditions: 0.75 h
# [18] = target: T1, Aurora kinase A (Homo sapiens) (UniProt O14965); assay: Induction of AURKA degradation in human MOLT-4 cells incubated for 6 hrs by MS based proteomics analysis; assay type: cell-based
# T1 sequence (whole entry): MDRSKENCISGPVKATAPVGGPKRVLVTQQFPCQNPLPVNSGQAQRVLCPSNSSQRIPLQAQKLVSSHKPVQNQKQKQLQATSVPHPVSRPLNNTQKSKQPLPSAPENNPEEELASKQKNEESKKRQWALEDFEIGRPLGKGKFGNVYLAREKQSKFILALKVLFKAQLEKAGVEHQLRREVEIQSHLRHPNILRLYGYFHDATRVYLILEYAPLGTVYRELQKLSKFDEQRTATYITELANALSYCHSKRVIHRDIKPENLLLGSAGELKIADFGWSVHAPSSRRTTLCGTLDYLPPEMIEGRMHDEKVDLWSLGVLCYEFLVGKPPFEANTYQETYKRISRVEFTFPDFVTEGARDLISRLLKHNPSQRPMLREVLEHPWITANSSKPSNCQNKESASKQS
# [19] = target: T2, Serine/threonine-protein kinase ULK1 (Homo sapiens) (UniProt O75385); assay: Induction of ULK1 degradation in human MOLT-4 cells incubated for 6 hrs by MS based proteomics analysis; assay type: cell-based
# T2 sequence (whole entry): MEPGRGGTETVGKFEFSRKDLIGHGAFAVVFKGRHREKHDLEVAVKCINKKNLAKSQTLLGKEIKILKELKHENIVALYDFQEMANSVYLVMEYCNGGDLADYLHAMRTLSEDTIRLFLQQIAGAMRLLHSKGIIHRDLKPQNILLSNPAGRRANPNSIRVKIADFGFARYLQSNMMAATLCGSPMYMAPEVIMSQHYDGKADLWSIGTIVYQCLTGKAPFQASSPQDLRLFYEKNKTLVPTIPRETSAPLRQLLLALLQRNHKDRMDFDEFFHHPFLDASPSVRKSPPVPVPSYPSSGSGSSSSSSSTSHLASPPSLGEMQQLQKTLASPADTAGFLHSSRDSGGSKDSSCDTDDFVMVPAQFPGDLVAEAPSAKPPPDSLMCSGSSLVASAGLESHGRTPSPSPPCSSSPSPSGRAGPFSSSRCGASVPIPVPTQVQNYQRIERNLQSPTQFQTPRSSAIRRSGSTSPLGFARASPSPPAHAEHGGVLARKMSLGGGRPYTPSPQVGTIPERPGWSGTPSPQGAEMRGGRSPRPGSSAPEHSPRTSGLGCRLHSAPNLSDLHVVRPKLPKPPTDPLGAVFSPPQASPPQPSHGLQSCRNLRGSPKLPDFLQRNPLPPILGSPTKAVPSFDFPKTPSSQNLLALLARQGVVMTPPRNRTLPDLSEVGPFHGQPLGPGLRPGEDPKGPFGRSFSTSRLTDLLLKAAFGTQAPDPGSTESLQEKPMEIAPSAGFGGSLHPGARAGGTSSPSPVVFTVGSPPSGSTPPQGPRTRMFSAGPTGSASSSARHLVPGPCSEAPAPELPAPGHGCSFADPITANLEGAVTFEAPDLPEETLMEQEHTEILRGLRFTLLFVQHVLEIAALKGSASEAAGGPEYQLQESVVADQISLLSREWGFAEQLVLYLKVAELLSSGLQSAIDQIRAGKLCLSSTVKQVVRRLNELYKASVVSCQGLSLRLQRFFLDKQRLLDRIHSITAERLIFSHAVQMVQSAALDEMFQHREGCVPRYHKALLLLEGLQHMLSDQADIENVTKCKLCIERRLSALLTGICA
# Erythrocyte [20] = assay: Hemolytic activity in mouse RBC assessed as hemolysis incubated for 45 mins by absorbance based microplate reader analysis; assay type: toxicity, cell-based; conditions: 0.75 h
# [21] = target: Ribosomal protein S6 kinase alpha-1 (Homo sapiens) (UniProt Q15418); assay: Induction of RSK1 degradation in human MOLT-4 cells incubated for 6 hrs by MS based proteomics analysis; assay type: cell-based
# [22] = target: Tyrosine-protein kinase Fer (Homo sapiens) (UniProt P16591); assay: Induction of FER degradation in human MOLT-4 cells incubated for 6 hrs by MS based proteomics analysis; assay type: cell-based
# [23] = Solubility of the compound in FeSSIF at pH 5.0 incubated for 24 hrs under shaking condition by UPLC-UV/HPLC-UV analysis; assay type: physicochemical
# HepG2 [24] = assay: Induction of phospholipidosis in human HepG2 cells assessed as […] incubated for 48 hrs by Hoechst 33342 staining based imaging analysis; assay type: toxicity, cell-based; conditions: hepg2, 48 h
# HepG2 [25] = assay: Cytotoxicity against human HepG2 cells assessed as reduction in cell viability incubated for 48 hrs by Hoechst 33342 staining based imaging analysis; assay type: toxicity; conditions: hepg2, 48 h
Structure (SMILES),GI50 (BaF3 [3]),GI50 (BaF3 [4]),GI50 (BaF3 [5]),GI50 (BaF3 [6]),GI50 (BaF3 [7]),microsomal CLint at 1 µM [8],also measured
CCc1cc2c(cc1N1CCN(CC3CN(c4ccc5c(c4)C(=O)N(C4CCC(=O)NC4=O)C5=O)C3)CC1)C(C)(C)c1[nH]c3cc(C#N)ccc3c1C2=O (stereo not given),–,–,–,–,–,–,Stability [1]: Stable; F [2]: 48%
COc1cc(N2CCC(N3CCN(C)CC3)CC2)ccc1Nc1ncc(Cl)c(Nc2ccccc2P(C)(C)=O)n1 [BRIGATINIB],12.6 nM,251 nM,200 nM,39.8 nM,39.8 nM,–,–
COc1cc(C2CCN(CC#Cc3ccc4c(c3)CN(C3CCC(=O)NC3=O)C4=O)CC2)c(C)cc1Nc1ncc(Cl)c(Nc2ccccc2S(=O)(=O)C(C)C)n1 (stereo not given),–,–,–,–,–,14.8 µL/min/mg,–
Cc1cc(Nc2ncc(Cl)c(Nc3ccccc3S(=O)(=O)C(C)C)n2)c(OC(C)C)cc1C1CCN(CCOCCOCCNC(=O)CNc2cccc3c2C(=O)N(C2CCC(=O)NC2=O)C3=O)CC1 (stereo not given),–,–,–,–,–,–,DC50 [9]: 289 nM; IC50 [10]: 971 nM; Activity [11]: < 50%
C[C@H]1Oc2cc(cnc2N)-c2c(nn(C)c2C#N)CN(C)C(=O)c2ccc(F)cc21 [LORLATINIB],3.16 nM,100 nM,501 nM,39.8 nM,50.1 nM,–,Activity (Mus musculus [12]): Active; Activity (BaF3 [13]): inactive; Activity (Mus musculus [14]): Active
COc1cc(C2CCN(CCCC#Cc3cccc4c3CN(C3CCC(=O)NC3=O)C4=O)CC2)c(C)cc1Nc1ncc(Cl)c(Nc2ccccc2S(=O)(=O)C(C)C)n1 (stereo not given),–,–,–,–,–,10.5 µL/min/mg,DC50 [15]: 43 nM; Activity [16]: Active; Activity (Erythrocyte [17]): Non-Toxic; DC50 [9]: 6.6 nM; Activity [18]: Active; Activity [19]: Active; IC50 [10]: 542 nM; Activity (Erythrocyte [20]): Non-Toxic; Activity [21]: Active; F [2]: 9%; Activity [22]: Active
COc1cc(C2CCN(CC3CN(c4ccc5c(c4)C(=O)N(C4CCC(=O)N(C)C4=O)C5=O)C3)CC2)c(C)cc1Nc1ncc(Cl)c(Nc2ccccc2S(=O)(=O)C(C)C)n1 (stereo not given),15.8 nM,126 nM,126 nM,39.8 nM,15.8 nM,–,–
COc1cc(C2CCN(CC3CN(c4ccc5c(c4)CN(C4CCC(=O)NC4=O)C5=O)C3)CC2)c(C)cc1Nc1ncc(Cl)c(Nc2ccccc2S(=O)(=O)C(C)C)n1 (stereo not given),–,–,–,–,–,25.2 µL/min/mg,–
COc1cc(CCNCCCCCC#Cc2cccc3c2CN(C2CCC(=O)NC2=O)C3=O)c(C)cc1Nc1ncc(Cl)c(Nc2ccccc2S(=O)(=O)C(C)C)n1 (stereo not given),–,–,–,–,–,39 µL/min/mg,Activity (Erythrocyte [17]): Toxic; solubility thermodynamic at 24 h [23]: 686 µM; Activity (Erythrocyte [20]): Toxic; F [2]: 0.2%
COc1cc(C2CCN(CCCCCC#Cc3cccc4c3CN(C3CCC(=O)NC3=O)C4=O)CC2)c(C)cc1Nc1ncc(Cl)c(Nc2ccccc2S(=O)(=O)C(C)C)n1 (stereo not given),–,–,–,–,–,5.4 µL/min/mg,Activity (Erythrocyte [17]): Toxic; Activity (Erythrocyte [20]): Toxic
CCc1cc2c(cc1N1CCC(N3CCOCC3)CC1)C(C)(C)c1[nH]c3cc(C#N)ccc3c1C2=O [ALECTINIB],12.6 nM,398 nM,501 nM,79.4 nM,79.4 nM,–,–
COc1cc(CCNCCCCCC#Cc2cccc3c2C(=O)N(C2CCC(=O)NC2=O)C3=O)c(C)cc1Nc1ncc(Cl)c(Nc2ccccc2S(=O)(=O)C(C)C)n1 (stereo not given),–,–,–,–,–,59 µL/min/mg,Activity (Erythrocyte [17]): Toxic; Activity (Erythrocyte [20]): Toxic
Cc1cc(Nc2ncc(Cl)c(Nc3ccccc3S(=O)(=O)C(C)C)n2)c(OC(C)C)cc1C1CCNCC1 [CERITINIB],200 nM,2000 nM,501 nM,316 nM,158 nM,–,Activity (HepG2 [24]): Non-Toxic; Activity (HepG2 [25]): Non-Toxic
C[C@@H](Oc1cc(-c2cnn(C3CCNCC3)c2)cnc1N)c1c(Cl)ccc(F)c1Cl [CRIZOTINIB],1000 nM,2000 nM,2000 nM,2000 nM,2000 nM,–,–
